Legend:
Mus musculus [1] = assay: Tumor volume in 12 days after tumor implantation at a dose of 6.25 mg/kg/day of compound; format: functional
Summary of the method: (§1)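 10⁶ M5076 reticulum cell sarcoma cells were injected im into the left leg of female BDF₁ mice, five per group, on day 0. Compound in 10–20% DMSO/arachis oil was dosed ip daily on days 1–17. Tumor volumes (mm³) were recorded on days 12, 16, 20 and 24 after implantation, with NM marking a tumor that could not be measured.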

Mus musculus [2] = assay: Tumor volume in 12 days after tumor implantation at a dose of 3.125 mg/kg/day of compound; format: functional; summary of the method: as §1
Mus musculus [3] = assay: Tumor volume in 24 days after tumor implantation at a dose of 12.5 mg/kg/day; format: functional; summary of the method: as §1
Mus musculus [4] = assay: Ratio of tumor volume of test(T) animals compared to control(C) animals x 100 T/C(%)] at a dose of 3.125 mg/kg/day; format: functional
Summary of the method: (§2)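 M5076 reticulum cell sarcoma: 10⁶ cells implanted im into the left leg of female BDF₁ mice (groups of five) on day 0. Treatment was ip, daily on days 1–17, in 10–20% DMSO in arachis oil. T/C% is treated tumor volume over control tumor volume × 100.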

Mus musculus [5] = assay: Tumor volume in 16 days after tumor implantation at a dose of 12.5 mg/kg/day of compound; format: functional; summary of the method: as §1
Mus musculus [6] = assay: Tumor volume in 16 days after tumor implantation at a dose of 3.125 mg/kg/day of compound; format: functional; summary of the method: as §1
Mus musculus [7] = assay: Ratio of tumor volume of test(T) animals compared to control(C) animals x 100 T/C(%)] at a dose of 12.50 mg/kg/day; format: functional; summary of the method: as §2
Mus musculus [8] = assay: Tumor volume in 24 days after tumor implantation at a dose of 6.25 mg/kg/day; format: functional; summary of the method: as §1
Mus musculus [9] = assay: Mean of weight gain from day 0 to day 24 at a dose of 25 mg/kg/day of compound; format: functional; set-up: unit not given here
Summary of the method: (§3)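 M5076 reticulum cell sarcoma: 10⁶ cells implanted im into the left leg of female BDF₁ mice (groups of five) on day 0. Drug in 10–20% DMSO in arachis oil was given ip daily on days 1–17. Weight change is the mean weight gain from day 0 to day 24.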

Mus musculus [10] = assay: Mean of weight gain from day 0 to day 24 in the mice at a dose of 50 mg/kg/day of compound; format: functional; summary of the method: as §3
Mus musculus [11] = assay: Tumor volume in 20 days after tumor implantation at a dose of 3.125 mg/kg/day; format: functional; summary of the method: as §1
Mus musculus [12] = assay: Tumor volume in 20 days after tumor implantation at a dose of 12.5 mg/kg/day of compound; format: functional; summary of the method: as §1
Mus musculus [13] = assay: Tumor volume in 12 days after tumor implantation at a dose of 12.5 mg/kg/day of compound; format: functional; summary of the method: as §1
Mus musculus [14] = assay: Tumor volume in 16 days after tumor implantation at a dose of 6.25 mg/kg/day of compound; format: functional; summary of the method: as §1
Mus musculus [15] = assay: Ratio of tumor volume of test(T) animals compared to control(C) animals x 100 T/C(%)] at a dose of 25 mg/kg/day; format: functional; summary of the method: as §2
Mus musculus [16] = assay: Ratio of tumor volume of test (T) animals compared to control (C) animals x 100 T/C(%)] at a dose of 50 mg/kg/day of compound; format: functional; summary of the method: as §2
Mus musculus [17] = assay: Mean of weight gain from day 0 to day 24 at a dose of 12.5 mg/kg/day of compound; format: functional; set-up: unit not given here; summary of the method: as §3
Mus musculus [18] = assay: Tumor volume in 24 days after tumor implantation at a dose of 3.125 mg/kg/day; format: functional; summary of the method: as §1
Mus musculus [19] = assay: Ratio of tumor volume of test(T) animals compared to control(C) animals x 100 T/C(%)] at a dose of 6.25 mg/kg/day; format: functional; summary of the method: as §2
Mus musculus [20] = assay: Tumor volume in 24 days after tumor implantation at a dose of 50 mg/kg/day of compound; format: functional; summary of the method: as §1
Mus musculus [21] = assay: (§4) Mean of weight gain from day 0 to day 24 at a dose of 3.125 mg/kg/day of compound; format: functional; set-up: unit not given here; summary of the method: as §3
Mus musculus [22] = assay: Tumor volume in 24 days after tumor implantation at a dose of 25 mg/kg/day of compound; format: functional; summary of the method: as §1
Mus musculus [23] = assay: Mean of weight gain from day 0 to day 24 at a dose of 6.25 mg/kg/day; format: functional; set-up: unit not given here; summary of the method: as §3
Mus musculus [24] = assay: Tumor volume in 20 days after tumor implantation at a dose of 6.25 mg/kg/day of compound; format: functional; summary of the method: as §1
Mus musculus [25] = assay: Mean of weight gain from day 0 to day 24 at a dose of 50 mg/kg/day of compound; format: functional; summary of the method: as §3
Mus musculus [26] = assay: as §4; format: functional; summary of the method: as §3
Mus musculus [27] = assay: Ratio of tumor volume of test(T) animals compared to control(C) animals x 100T/C(%)] at a dose of 3.125 mg/kg/day of compound; format: organism-based; details: in vivo; summary of the method: as §2
Mus musculus [28] = assay: Tumor volume in 24 days after tumor implantation at a dose of 3.125 mg/kg/day of compound; format: functional; summary of the method: as §1
Mus musculus [29] = assay: Tumor volume in 20 days after tumor implantation at a dose of 3.125 mg/kg/day of compound; format: functional; summary of the method: as §1
Mus musculus [30] = assay: Tumor volume in 20 days after tumor implantation at a dose of 25 mg/kg/day of compound; format: functional; summary of the method: as §1
Mus musculus [31] = assay: Tumor volume in 16 days after tumor implantation at a dose of 25 mg/kg/day of compound; format: functional; summary of the method: as §1

Compound	Tumor volume (Mus musculus [1]) [mm**3]	Tumor volume (Mus musculus [2]) [mm**3]	Tumor volume (Mus musculus [3]) [mm**3]	Antitumor activity (Mus musculus [4]) [%]	Tumor volume (Mus musculus [5]) [mm**3]	Tumor volume (Mus musculus [6]) [mm**3]	Antitumor activity (Mus musculus [7]) [%]	Tumor volume (Mus musculus [8]) [mm**3]	Weight change (Mus musculus [9])	Tumor volume (Mus musculus [11]) [mm**3]	Tumor volume (Mus musculus [12]) [mm**3]	Tumor volume (Mus musculus [14]) [mm**3]	Antitumor activity (Mus musculus [15]) [%]	Antitumor activity (Mus musculus [16]) [%]	Weight change (Mus musculus [17])	Tumor volume (Mus musculus [18]) [mm**3]	Antitumor activity (Mus musculus [19]) [%]	Weight change (Mus musculus [21])	Weight change (Mus musculus [23])	Tumor volume (Mus musculus [24]) [mm**3]	also measured
CCCCNc1ccc(-c2c(N)nc(N)nc2CC)cc1[N+](=O)[O-]	212	271	1061	78	283	622	41	1920	3.7	1176	496	438	22	15	3.6	2143	70	8.2	5.4	913	Weight change (Mus musculus [10]): 2.7; Tumor volume (Mus musculus [13]): 180 mm**3; Tumor volume (Mus musculus [20]): 368 mm**3; Tumor volume (Mus musculus [22]): 638 mm**3
CCc1nc(N)nc(N)c1-c1ccc(NCc2ccc(Cl)c(Cl)c2)c([N+](=O)[O-])c1	–	216	395	48	–	498	16	851	2.7	858	216	256	<8	<8	3	1173	36	3.6	3.5	385	Weight change (Mus musculus [25]): 2.9
CN(Cc1cnc2nc(N)nc(N)c2n1)c1ccc(C(=O)N[C@@H](CCC(=O)O)C(=O)O)cc1 [METHOTREXATE]	347	411	–	–	–	987	–	–	–	–	–	389	–	–	–	–	–	–	–	–	Weight change (Mus musculus [26]): 3.9; T/C (Mus musculus [27]): 92%; Tumor volume (Mus musculus [28]): 2270 mm**3; Tumor volume (Mus musculus [29]): 1914 mm**3
CCc1nc(N)nc(N)c1-c1ccc(NCc2ccc(C)cc2)c([N+](=O)[O-])c1	–	–	641	76	198	596	24	1099	2.4	1581	385	270	20	–	2.4	1881	44	3	2.1	704	Tumor volume (Mus musculus [30]): 426 mm**3; Tumor volume (Mus musculus [22]): 514 mm**3; Tumor volume (Mus musculus [31]): 180 mm**3

— ChEMBL document CHEMBL1124368 (J Med Chem, 1989)
